Test [1] is described as follows: Inhibition of Mycobacterium tuberculosis InhA assessed as effect on NADH oxidation incubated for 10 mins by spectrophotometry.
A short description of test [2]: Inhibition of Mycobacterium tuberculosis InhA assessed as residual enzyme activity by measuring NADH oxidation at 100 uM incubated for 10 mins by spectrophotometry.
The nature of test [3]: Mixed type inhibition of Mycobacterium tuberculosis InhA assessed as effect on NADH oxidation incubated for 10 mins by spectrophotometry. A digest of the protocol: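 Inhibition type and Ki were taken from the continuous spectrophotometric InhA assay. DD-CoA was the substrate, and its Km was determined alongside.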

Bounds are passed on as bounds.

The term IC50 denotes the midpoint of a concentration-inhibition curve. As to `COc1ccc(-c2[nH]c3ccccc3c2CCC(=O)Nc2ncccc2C)cc1`, the IC50 in test [1] stood at 14 µM. The Activity in test [2] is more than 50%.
By Ki is commonly meant the dissociation constant of the complex between target and ligand, obtained from inhibition or displacement. Take `Cc1cc2ncn(Cc3ccc(Cl)c(Cl)c3)c2cc1C`: the half-maximal inhibitory concentration (IC50) in test [1] was 10 µM. Moreover, the Ki in test [3] turned out to be 4 µM. Moreover, the Activity in test [2] was more than 50%.
As to `Oc1cc(Cl)ccc1Oc1ccc(Cl)cc1Cl`, the Activity in test [2] is more than 50%.
Take `Cc1c(CN(C)C(=O)/C=C/c2cnc3c(c2)CCC(=O)N3)c2ccccc2n1C`: the Activity in test [2] is more than 50%.

The values above are taken from ChEMBL document CHEMBL4715801, “Discovery of Mycobacterium tuberculosis InhA Inhibitors by Binding Sites Comparison and Ligands Prediction” (J Med Chem, 2016).
